No end group written: not given here.
How the values were obtained:
[1] = Serum biochemical factors after intraperitoneal injection; type: in vivo, mouse; conditions: blood 48 h after the injection, mean ± standard deviation
Summary of the method: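 Mice given PBS (control) or peptide at 50 or 100 μg/mouse by single ip injection (100 μL/mouse). Blood (0.2 mL) drawn 48 h later and serum GPT, GOT, total bilirubin and uric acid quantified. Five mice per group. Data shown as mean ± SD, compared by ANOVA, p<0.05 taken as significant.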

[2] = test system: human embryonic kidney cells (HEK-293); assay: MTT cytotoxicity assay; type: cell-based; conditions: 1.56–50 μg/mL, 48 h, 37°C, in words (Figure 6)
Summary of the method: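 HEK-293 cells seeded fresh at 1×10^5 cells/well, exposed to twofold serial peptide dilutions (1.56–50 μg/mL) at 37°C in 5% CO2 for 48 h. MTT (5 mg/mL stock, 10 μL) then added for 4 h. Formazan dissolved in 100% DMSO, absorbance read at 575 nm, percentage viable cells derived. Triplicate, three independent repeats, mean ± SD.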

Substance	Serum level of GOT ([1]; 50 μg/mouse ip) [U/L]	Serum level of GPT ([1]; 50 μg/mouse ip) [U/L]	Serum level of TBIL ([1]; 50 μg/mouse ip) [mg/dL]	Serum level of UA ([1]; 50 μg/mouse ip) [mg/dL]	Serum level of GOT ([1]; 100 μg/mouse ip) [U/L]	Serum level of GPT ([1]; 100 μg/mouse ip) [U/L]	Serum level of TBIL ([1]; 100 μg/mouse ip) [mg/dL]	Serum level of UA ([1]; 100 μg/mouse ip) [mg/dL]	Cytotoxic activity against HEK-293 [2]
FFHHIFRGAVHVGKTIHRLVTG-NH2 [I9A-piscidin-1]	8.96±1.12	6.67±0.47	0.21 ± 0.06	0.42 ± 0.07	10.86±1.07	7.17±0.37	0.51 ± 0.09	0.87 ± 0.09	
FFHHIFRGIVHVGKTAHRLVTG-NH2 [I16A-piscidin-1]	9.22±0.90	5.92±1.10	0.20 ± 0.04	0.39 ± 0.12	11.08±0.94	7.33±1.10	0.53 ± 0.08	0.77 ± 0.14	
FFHHIFRGIVHVGKTIHRLVTG-NH2 [Piscidin-1, reference compound]	9.48±1.06	5.83±0.52	0.19 ± 0.04	0.45 ± 0.06	10.64±0.97	4.62±0.42	0.27 ± 0.07	0.53 ± 0.08	highest cytotoxic activity
FFHHIFRGIVHVGKTKHRLVTG-NH2 [I16K-piscidin-1]	8.88±0.86	6.43±0.86	0.20 ± 0.05	0.41 ± 0.11	8.53±1.15				lowest activity against HEK-293 cells compared to other peptides
FFHHIFRGKVHVGKTIHRLVTG-NH2 [I9K-piscidin-1]	9.27±0.78	6.26±0.22	0.18 ± 0.07	0.43 ± 0.05	10.32±0.88	6.86±0.82	0.48 ± 0.10	0.81 ± 0.07	

Reference: publication PMC6585414 (Infection and Drug Resistance, 2019)
